From ChEMBL document CHEMBL1153527, “Discovery of a novel series of quinolone and naphthyridine derivatives as potential topoisomerase I inhibitors by scaffold modification” (J Med Chem, 2009)
≈ marks a conversion by molar mass, not a printed value. Calls of active or inactive are those of the source. The rule behind the calls is not given here.

Assays:
[1] = system: MCF7; test: Cytotoxicity against estrogen receptor-positive human MCF7 cells expressing wild type p53 after 48 hrs by SRB assay; type: functional, cell-based; settings: MCF7, 48 h
Outline: (§1)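 Cell lines came from CCRC, Taiwan. Cells were seeded at about 5 × 10^3 per well and left overnight. They were then given serum-free medium containing 0-10 μM compound (0.08-10 μM serial dilutions) for 48 h at 37 °C. Cells were fixed with TCA (10% final), stained with SRB (0.4% final), and the dye was dissolved in 10 mM Tris with A515 read. IC50 was taken from a fitted log concentration-response curve.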

[2] = system: Mus musculus; test: Toxicity in athymic BALB/c nude mouse xenografted with human HT-29 cells assessed as morbidity at 75 mg/kg, ip for 10 days measured after 30 days; type: organism-based; set-up: dose 75 mg/kg, route intraperitoneal; settings: in vivo, 720 h
Outline: (§2)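 Nude mouse HT-29 xenograft model as above: female athymic BALB/c, 18-22 g, n=6 per group. Dosing was i.p. daily in 400 μL for 10 consecutive days at 75 or 150 mg/kg, with saline controls. Body weight and tumour volume were recorded every 4 days, and the study ended on day 30. Weights were compared with controls by Student's t test.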

[3] = Cytotoxicity against estrogen receptor-negative human […] cells expressing p53 mutant after 48 hrs by SRB assay; type: functional, cell-based; outline: as §1
[4] = system: SK-OV-3; test: Cytotoxicity against human SKOV3 cells after 48 hrs by MTT assay; type: functional, cell-based; settings: SK-OV-3, 48 h
Outline: (§3)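 Cells were seeded at about 5 × 10^3 per well, then given serum-free medium containing 0-10 μM test compound for 48 h at 37 °C. MTT was added at 0.5 mg/mL final for 4 h at 37 °C. Formazan was dissolved in DMSO and OD570 read. IC50 values (50% cell death) came from a fitted log concentration-response curve.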

[5] = system: HT-29; test: Induction of apoptosis in human HT-29 cells assessed as apoptotic cells at 10 ug/mL after 24 hrs by annexin V/propidium iodide-based flow cytometry; type: functional
Outline: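 SKOV-3 or HT-29 cells (1-5 × 10^6 cells/mL) were incubated with 0, 5 or 10 μg/mL compound for 24 h. They were then washed and stained with EGFP-Annexin V/PI and analysed immediately by flow cytometry. Annexin V+/PI− cells were scored as apoptotic; PI-permeant cells were scored as necrotic.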

[6] = system: DNA topoisomerase 2 (Bos taurus); test: Inhibition of topoisomerase 2 at 200 uM
[7] = target: T1, DNA topoisomerase 1 (Homo sapiens) (UniProt P11387); test: Induction of human topoisomerase 1-mediated chromosomal DNA strand breaks in HT-29 cells at 10 uM after 1 hr by comet assay; type: cell-based
T1 sequence (whole entry): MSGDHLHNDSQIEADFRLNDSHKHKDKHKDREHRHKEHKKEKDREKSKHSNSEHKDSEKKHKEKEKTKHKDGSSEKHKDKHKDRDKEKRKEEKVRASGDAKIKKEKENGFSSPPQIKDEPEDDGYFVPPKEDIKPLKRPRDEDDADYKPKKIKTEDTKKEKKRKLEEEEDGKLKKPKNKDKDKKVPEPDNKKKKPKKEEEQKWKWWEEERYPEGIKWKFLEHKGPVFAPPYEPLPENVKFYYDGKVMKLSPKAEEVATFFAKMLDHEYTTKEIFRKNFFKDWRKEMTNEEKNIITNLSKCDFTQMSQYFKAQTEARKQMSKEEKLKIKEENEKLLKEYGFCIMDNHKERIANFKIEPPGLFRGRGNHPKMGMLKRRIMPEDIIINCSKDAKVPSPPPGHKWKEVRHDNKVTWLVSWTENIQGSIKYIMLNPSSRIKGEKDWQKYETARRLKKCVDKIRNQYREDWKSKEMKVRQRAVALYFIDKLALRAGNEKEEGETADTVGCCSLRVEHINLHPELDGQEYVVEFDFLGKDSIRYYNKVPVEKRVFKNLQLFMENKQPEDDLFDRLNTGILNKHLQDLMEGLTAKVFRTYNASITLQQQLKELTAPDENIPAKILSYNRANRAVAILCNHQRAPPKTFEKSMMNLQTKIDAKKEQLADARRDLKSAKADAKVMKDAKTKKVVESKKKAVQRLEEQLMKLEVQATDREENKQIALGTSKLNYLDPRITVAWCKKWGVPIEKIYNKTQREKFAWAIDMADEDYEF
Outline: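 HT-29 cells were seeded at 1 × 10^4 per well and attached overnight, then treated for 1 h. Untreated cells served as negative control. Cells in low-melting agarose on precoated slides were lysed at pH 10.5 for 30 min at 4 °C and unwound in 300 mM NaOH/1 mM EDTA (pH >13) for 30 min at 4 °C. Electrophoresis ran 10 min at 16 V, with SYBR Gold staining. Read-out was mean % tail DNA from ≥50 nuclei, duplicates in three independent experiments.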

[8] = system: SK-OV-3; test: Induction of apoptosis in human SKOV3 cells assessed as morphological changes at 0.25 ug/mL after 24 hrs by immunostaining; type: functional, cell-based
Outline: (§4)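 SKOV3 and HT-29 cells were treated with 0.25 or 5 μg/mL for 24 h. Cell morphology was assessed by microscopy after fixation in 4% formaldehyde and Hoechst 33342 staining (10 μg/mL), against an untreated control.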

[9] = system: PC-3; test: Cytotoxicity against p53-deficient human PC3 cells after 48 hrs by SRB assay; type: functional, cell-based; settings: PC-3, 48 h; outline: as §1
[10] = system: Mus musculus; test: Toxicity in athymic BALB/c nude mouse xenografted with human HT-29 cells assessed as change in body weight at 150 mg/kg, ip for 10 days measured after 30 days; type: organism-based; set-up: dose 150 mg/kg, route intraperitoneal; settings: in vivo, 720 h; outline: as §2
[11] = system: A549; test: Cytotoxicity against human A549 cells expressing wild type p53 after 48 hrs by SRB assay; type: functional, cell-based; settings: A549, 48 h; outline: as §1
[12] = target: T1, DNA topoisomerase 1 (Homo sapiens); test: Induction of human recombinant topoisomerase 1-mediated cleavage of 32P-labeled linearized pRYG plasmid DNA at 25 uM after 30 mins by agarose gel electrophoresis
Outline: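 Recombinant human Top I was incubated with HindIII-linearised pRYG plasmid, 3'-end-labelled with [α-32P]dCTP by Klenow fill-in (about 100000 cpm per reaction). Reactions were stopped with SDS and proteinase K at 45 °C, alkali-denatured, run on a 1% agarose gel and autoradiographed.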

[13] = system: HT-29; test: Cytotoxicity against human HT-29 cells after 48 hrs by MTT assay; type: functional, cell-based; settings: HT-29, 48 h; outline: as §3
[14] = system: HT-29; test: Induction of apoptosis in human HT-29 cells assessed as decrease in accumulation at G0/G1 phase at 1 uM after 48 hrs by flow cytometry; type: functional, cell-based
Outline: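 HT-29 cells were exposed to vehicle or 1, 5 or 10 μM compound for 6, 12, 24 or 48 h. Floating and attached cells were collected, fixed in 70% ethanol and treated with 0.1% Triton X-100. They were stained with PI at 50 μg/mL plus RNaseA at 50 μg/mL for 30 min at room temperature in the dark. FL2 DNA content was read on 10000 cells by flow cytometry. The sub-G1 fraction was taken as apoptotic.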

[15] = Cytotoxicity against p53-deficient human Hep3B cells after 48 hrs by SRB assay; type: functional, cell-based, Hep 3B2; outline: as §1
[16] = system: SK-OV-3; test: Induction of apoptosis in human SKOV3 cells assessed as morphological changes at 5 ug/mL after 24 hrs by immunostaining; type: functional, cell-based; outline: as §4
[17] = Solubility in assay condition at 50 uM; type: physicochemical

For `CCn1cc(-c2nc3ccc([N+](=O)[O-])cc3o2)c(=O)c2cc(F)c(N3CCNC(C)C3)c(F)c21` (configuration not stated), the GI50 [1] was 3 µM, the IC50 [1] was 6.8 µM and the Activity [2] was “Non-toxic”. The GI50 [3] was 0.7 µM, the IC50 [3] was 3.1 µM and the IC50 [4] was 0.55 µg/mL (≈ 1.17 µM). The Activity [5] was 35.9%, the inhibition [6] was “inactive” and the Activity [7] was 48%. For the same compound, the Activity [8] was “Active”, the GI50 [9] was 3.3 µM and the IC50 [9] was 4.2 µM. The Activity [10] was “Non-toxic”, the GI50 [11] was 0.8 µM and the IC50 [11] was 1.5 µM. For the same compound, the Activity [12] was “Active”, the IC50 [13] was 0.37 µg/mL (≈ 0.788 µM) and the Activity [14] was “Active”. For the same compound, the GI50 [15] was 1.5 µM, the IC50 [15] was 3.9 µM and the Activity [16] was “Active”. For the same compound, the solubility [17] was “Insoluble”.
